The values below come from ChEMBL document CHEMBL1146951, “Structure-guided identification of novel VEGFR-2 kinase inhibitors via solution phase parallel synthesis” (Bioorg Med Chem Lett, 2006).

As a reminder, the inhibition is the change of the read-out against control, counted positive when it falls. Read a high inhibition as a response far below the control. For orientation: IC50 means the concentration that inhibits the measured activity by half. Low values mean inhibition by little substance, high ones a need for much substance.

In test [1] the target is T1, Vascular endothelial growth factor receptor 2 (Homo sapiens, UniProt P35968). Put plainly: Inhibition of VEGFR2 at 1 uM. The gist of the method: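 Kinase activity of baculovirus-expressed human VEGFR2 enzyme.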
T1 sequence (P35968 whole entry): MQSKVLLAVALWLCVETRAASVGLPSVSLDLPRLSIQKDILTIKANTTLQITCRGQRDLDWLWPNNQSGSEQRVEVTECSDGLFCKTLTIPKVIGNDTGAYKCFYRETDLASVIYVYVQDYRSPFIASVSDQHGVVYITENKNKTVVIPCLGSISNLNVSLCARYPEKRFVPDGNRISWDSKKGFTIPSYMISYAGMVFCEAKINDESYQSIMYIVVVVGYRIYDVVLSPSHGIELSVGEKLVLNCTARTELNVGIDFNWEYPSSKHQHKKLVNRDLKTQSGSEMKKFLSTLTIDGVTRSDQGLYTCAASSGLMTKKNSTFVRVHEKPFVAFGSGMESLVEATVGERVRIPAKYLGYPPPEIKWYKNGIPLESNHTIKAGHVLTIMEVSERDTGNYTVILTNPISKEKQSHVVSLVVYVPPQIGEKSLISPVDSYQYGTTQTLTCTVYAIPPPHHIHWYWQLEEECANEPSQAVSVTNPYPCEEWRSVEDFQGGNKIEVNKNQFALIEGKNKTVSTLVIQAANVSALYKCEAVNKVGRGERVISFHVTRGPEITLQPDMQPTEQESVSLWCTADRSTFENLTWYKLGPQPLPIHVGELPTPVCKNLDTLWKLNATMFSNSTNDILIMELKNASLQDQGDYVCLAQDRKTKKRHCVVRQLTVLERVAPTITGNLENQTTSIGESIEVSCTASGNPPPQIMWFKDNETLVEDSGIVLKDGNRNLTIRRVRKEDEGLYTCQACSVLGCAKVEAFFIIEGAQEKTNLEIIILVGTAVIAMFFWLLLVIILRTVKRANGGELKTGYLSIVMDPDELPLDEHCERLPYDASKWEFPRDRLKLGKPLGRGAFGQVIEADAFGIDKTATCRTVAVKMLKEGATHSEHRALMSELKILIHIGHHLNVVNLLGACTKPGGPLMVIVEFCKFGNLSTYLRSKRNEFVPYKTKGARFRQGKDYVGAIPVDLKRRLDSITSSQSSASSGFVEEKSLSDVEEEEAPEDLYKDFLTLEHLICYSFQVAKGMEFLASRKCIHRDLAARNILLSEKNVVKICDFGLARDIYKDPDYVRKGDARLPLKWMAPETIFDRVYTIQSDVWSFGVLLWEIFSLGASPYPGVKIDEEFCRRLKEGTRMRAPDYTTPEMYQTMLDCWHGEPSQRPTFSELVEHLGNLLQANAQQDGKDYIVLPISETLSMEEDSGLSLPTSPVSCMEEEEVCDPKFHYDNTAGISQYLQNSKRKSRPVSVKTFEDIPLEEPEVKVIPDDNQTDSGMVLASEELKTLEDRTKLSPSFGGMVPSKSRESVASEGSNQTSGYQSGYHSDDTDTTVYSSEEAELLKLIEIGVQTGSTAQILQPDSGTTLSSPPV
Test [2] deals with Vascular endothelial growth factor receptor 3 (Homo sapiens) (UniProt P35916). Kind of test: Inhibition of VEGFR3 at 300 nM.
Vascular endothelial growth factor receptor 3 (Homo sapiens), sequence (P35916 whole entry): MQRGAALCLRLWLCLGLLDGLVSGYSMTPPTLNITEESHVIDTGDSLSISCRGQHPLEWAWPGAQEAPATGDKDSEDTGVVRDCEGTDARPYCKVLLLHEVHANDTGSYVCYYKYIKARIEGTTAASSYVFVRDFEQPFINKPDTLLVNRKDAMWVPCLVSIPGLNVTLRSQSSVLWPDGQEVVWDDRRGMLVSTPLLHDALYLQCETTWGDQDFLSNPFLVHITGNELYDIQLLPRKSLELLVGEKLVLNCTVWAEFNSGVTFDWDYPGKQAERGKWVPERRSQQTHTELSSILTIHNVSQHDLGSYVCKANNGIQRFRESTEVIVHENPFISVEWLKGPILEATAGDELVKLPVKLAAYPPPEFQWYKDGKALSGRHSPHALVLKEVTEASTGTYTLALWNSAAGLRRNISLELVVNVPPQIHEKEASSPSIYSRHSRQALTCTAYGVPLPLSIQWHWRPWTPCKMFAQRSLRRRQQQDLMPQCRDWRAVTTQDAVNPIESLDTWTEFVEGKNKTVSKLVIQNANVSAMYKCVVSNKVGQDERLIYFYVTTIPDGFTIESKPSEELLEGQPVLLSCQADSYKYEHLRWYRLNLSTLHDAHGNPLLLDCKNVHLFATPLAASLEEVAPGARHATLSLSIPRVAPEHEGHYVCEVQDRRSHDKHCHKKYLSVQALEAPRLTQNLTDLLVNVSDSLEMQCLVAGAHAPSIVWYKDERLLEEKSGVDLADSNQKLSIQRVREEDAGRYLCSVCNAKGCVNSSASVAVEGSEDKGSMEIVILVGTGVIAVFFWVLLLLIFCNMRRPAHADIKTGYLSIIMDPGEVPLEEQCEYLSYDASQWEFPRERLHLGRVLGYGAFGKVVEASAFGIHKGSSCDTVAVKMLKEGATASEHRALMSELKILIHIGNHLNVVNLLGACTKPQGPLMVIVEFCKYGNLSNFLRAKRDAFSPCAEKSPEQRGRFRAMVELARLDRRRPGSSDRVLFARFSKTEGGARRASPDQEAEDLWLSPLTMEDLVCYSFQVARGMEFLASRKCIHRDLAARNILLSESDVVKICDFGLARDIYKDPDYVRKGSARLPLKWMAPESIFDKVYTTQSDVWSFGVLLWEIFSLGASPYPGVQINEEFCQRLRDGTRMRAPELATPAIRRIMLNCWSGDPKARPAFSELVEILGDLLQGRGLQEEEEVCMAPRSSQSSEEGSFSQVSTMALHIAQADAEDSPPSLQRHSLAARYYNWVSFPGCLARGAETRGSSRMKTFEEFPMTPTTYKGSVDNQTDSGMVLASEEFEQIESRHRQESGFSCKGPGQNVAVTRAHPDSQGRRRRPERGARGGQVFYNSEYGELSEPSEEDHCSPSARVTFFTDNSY
The target of test [3] is Protein kinase C (PKC) (Homo sapiens) (UniProt O94806+P41743+P17252+P05129+Q05655+P05771+Q05513+Q02156+P24723+Q15139+Q04759). Put plainly: Inhibition of PKC at 1 uM. Format: protein assay.
Test [4] concerns the target High affinity nerve growth factor receptor (Homo sapiens) (UniProt P04629). Put plainly: Inhibition of TrkA at 1 uM.
The target in test [5] is Cyclin-dependent kinase 1/cyclin B1 (Homo sapiens, UniProt P06493). Kind of test: Inhibition of CDK1/CyclinB1. Format: protein-complex assay.
Cyclin-dependent kinase 1/cyclin B1, sequence (P06493 whole entry): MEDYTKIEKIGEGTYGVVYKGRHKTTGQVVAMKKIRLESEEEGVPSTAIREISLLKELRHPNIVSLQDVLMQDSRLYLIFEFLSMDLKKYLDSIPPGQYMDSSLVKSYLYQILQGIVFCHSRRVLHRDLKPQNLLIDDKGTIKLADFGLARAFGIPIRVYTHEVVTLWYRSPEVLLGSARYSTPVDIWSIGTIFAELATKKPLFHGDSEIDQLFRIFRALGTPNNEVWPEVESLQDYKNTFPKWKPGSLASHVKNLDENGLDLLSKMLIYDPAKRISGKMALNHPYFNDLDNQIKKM
Cyclin-dependent kinase 1/cyclin B1, sequence (P14635 whole entry, further chain): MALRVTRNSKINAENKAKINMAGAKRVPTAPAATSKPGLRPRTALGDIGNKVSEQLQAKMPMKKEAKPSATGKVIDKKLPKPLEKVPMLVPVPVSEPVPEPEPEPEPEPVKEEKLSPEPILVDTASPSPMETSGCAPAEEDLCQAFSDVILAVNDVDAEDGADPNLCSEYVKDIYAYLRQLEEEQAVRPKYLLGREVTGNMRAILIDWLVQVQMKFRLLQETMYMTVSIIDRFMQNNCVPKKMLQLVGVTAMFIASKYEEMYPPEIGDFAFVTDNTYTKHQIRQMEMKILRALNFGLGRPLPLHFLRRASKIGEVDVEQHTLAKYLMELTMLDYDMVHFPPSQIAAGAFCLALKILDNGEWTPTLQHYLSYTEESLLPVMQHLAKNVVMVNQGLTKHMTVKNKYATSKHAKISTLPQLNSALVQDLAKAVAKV
Test [6] has as its target Vascular endothelial growth factor receptor 1 (Homo sapiens) (UniProt P17948). Put plainly: Inhibition of VEGFR1 at 300 nM.
The target of test [7] is T1, Vascular endothelial growth factor receptor 2. Kind of test: Inhibition of VEGFR2.
For test [8], the target named is T2, Vascular endothelial growth factor receptor (Homo sapiens) (UniProt P17948+P35916+P35968). Put plainly: Inhibition of microvessel growth in rat aortic ring at 4 nM. Format: functional, tissue-based. Particulars: Aorta, target entry is the homologue from another species. The procedure, abridged: (§1)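 Rat aortic ring explants were cultured in serum-free collagen gel in serum-free MCDB 131 medium without exogenous VEGF. Microvessel sprouting was scored at peak growth (day 8) as percent inhibition relative to untreated controls. n = 8 replicates per concentration; inter-assay variability <10%. Statistics by Student Newman–Keuls test.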
T2 sequence (P17948 whole entry, looked up): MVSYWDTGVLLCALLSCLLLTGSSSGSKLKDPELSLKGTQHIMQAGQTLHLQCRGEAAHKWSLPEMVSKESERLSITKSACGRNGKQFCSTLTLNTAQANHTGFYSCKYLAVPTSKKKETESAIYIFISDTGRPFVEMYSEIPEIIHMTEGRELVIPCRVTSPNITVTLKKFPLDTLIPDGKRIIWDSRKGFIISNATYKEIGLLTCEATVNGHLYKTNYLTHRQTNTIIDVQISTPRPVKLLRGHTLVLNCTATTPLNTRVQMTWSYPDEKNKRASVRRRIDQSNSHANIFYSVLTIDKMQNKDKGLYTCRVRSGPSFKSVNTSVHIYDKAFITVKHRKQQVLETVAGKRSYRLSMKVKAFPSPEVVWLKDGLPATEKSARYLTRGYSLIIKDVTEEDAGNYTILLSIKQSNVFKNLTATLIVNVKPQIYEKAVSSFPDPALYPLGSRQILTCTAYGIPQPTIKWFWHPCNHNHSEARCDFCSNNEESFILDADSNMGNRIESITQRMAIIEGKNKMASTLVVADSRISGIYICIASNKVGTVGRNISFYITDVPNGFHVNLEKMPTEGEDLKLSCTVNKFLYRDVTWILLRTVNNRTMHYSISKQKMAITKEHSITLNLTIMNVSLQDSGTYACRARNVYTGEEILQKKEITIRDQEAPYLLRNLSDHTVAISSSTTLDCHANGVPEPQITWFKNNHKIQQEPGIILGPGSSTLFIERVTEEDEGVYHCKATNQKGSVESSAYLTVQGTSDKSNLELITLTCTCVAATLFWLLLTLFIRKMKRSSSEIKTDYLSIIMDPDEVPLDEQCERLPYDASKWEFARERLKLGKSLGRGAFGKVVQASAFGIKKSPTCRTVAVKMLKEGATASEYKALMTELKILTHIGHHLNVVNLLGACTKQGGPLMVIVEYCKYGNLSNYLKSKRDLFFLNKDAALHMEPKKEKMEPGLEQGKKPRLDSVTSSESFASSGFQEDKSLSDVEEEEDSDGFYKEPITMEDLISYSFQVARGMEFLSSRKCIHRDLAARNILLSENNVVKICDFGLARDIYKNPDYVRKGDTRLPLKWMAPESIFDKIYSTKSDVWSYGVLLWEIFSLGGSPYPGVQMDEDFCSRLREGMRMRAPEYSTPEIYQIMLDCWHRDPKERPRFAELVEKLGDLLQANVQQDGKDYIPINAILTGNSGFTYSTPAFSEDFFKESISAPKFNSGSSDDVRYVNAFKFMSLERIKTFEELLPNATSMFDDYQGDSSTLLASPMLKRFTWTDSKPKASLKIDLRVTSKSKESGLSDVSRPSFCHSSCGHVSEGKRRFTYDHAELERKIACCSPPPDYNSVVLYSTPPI
T2 sequence (P35916 whole entry, looked up): as the sequence (P35916 whole entry) above
T2 sequence (P35968 whole entry, looked up): as the sequence (P35968 whole entry) above

The target of test [9] is T2, Vascular endothelial growth factor receptor (Homo sapiens). Put plainly: Inhibition of microvessel growth in rat aortic ring at 40 nM. The class given is functional, tissue-based. Particulars: Aorta, target entry is the homologue from another species. The gist of the method:
as §1

Test [10] shares this target. Kind of test: Inhibition of microvessel growth in rat aortic ring at 100 nM. Format: functional, tissue-based. Particulars: Aorta, target entry is the homologue from another species. The gist of the method: as §1
Test [11] has the same target. Kind of test: Inhibition of microvessel growth in rat aortic ring at 400 nM. The class given is functional, tissue-based. Particulars: Aorta, target entry is the homologue from another species. The procedure, abridged:
as §1

Another test deals with SVR. Put plainly: Antitumor efficacy against SVR cells in nude mice at 30 mg/kg, po. Format: functional, organism-based. Further details: dose 30 mg/kg. Particulars: Mus musculus. The procedure, abridged:
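SVR murine angiosarcoma cells implanted in the right flank of female athymic nude mice. On day 5 post-implantation, once tumors were palpable, mice were randomized (n = 8–10). Dosing was 30 mg/kg/dose orally twice a day for 10 days in Tween:PG 1:1 vehicle. Tumor growth was compared with vehicle-treated controls.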

The source made the active and inactive calls. No cut-off for these calls is given here. Where only a bound is given, the exact number is not on record here.

Vascular endothelial growth factor receptor 1 (Homo sapiens), sequence (P17948 whole entry): as the sequence (P17948 whole entry, looked up) above

The compound `Cn1cc(/C=C2\C(=O)N(c3ccccc3)N=C2c2cnccn2)c2ccccc21` gave an inhibition in [1] of 23%.

For the compound `Cn1cc(/C=C2\C(=O)NN=C2c2nccs2)c2cc3c(cc21)OCO3`, the inhibition worked out at 63% in [2]; 13% in test [3]; 44% in [4]; 25% in test [6]; 55% in [8]; 66% in test [9]. For the same compound, the figures for the inhibition in test [10] and in test [11] were 75% and 90%, respectively. Besides, the results for the IC50 in test [5] and in test [7] were more than 100 µM and 0.032 µM, respectively. Also, the outcome with SVR was Active.

`Cn1cc(CC2C(=O)NN=C2c2nccs2)c2ccccc21` (stereo not drawn): the inhibition in [1] was 5%.
